Bioassay records from PubChem.
C2C12 statin: suppression of simvastatin myotoxicity. C2C12 myotubes + simvastatin, ATP luminescence, 48 h; scaled: DMSO 0, geranylgeraniol control 100. rescue of ATP level, % at 7.49 µM. 0.78% of 330,000 active. AID 602340;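 active = mean ATP rescue above about 67%, or every replicate alone reaching that limit, limit read from the data, passing the limit was not always enough; inconclusive = no clear call, values can overlap the other calls; inactive = mean under the limit and some replicate under it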;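 note: myotubes were challenged with 10 µM simvastatin during compound exposure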
S100A4 MyoIIA: S100A4-myosin IIA interaction inhibition; P26447; S100A4/TAMRA-MyoIIA peptide fluorescence polarization; inhibition, % at 10.7 µM; 0.14% of 360,000 active; AID 652163;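 active = mean inhibition of at least 70% across replicates, with every replicate also reaching that level; inconclusive = mean inhibition reaches 70% but some replicates fall short; inactive = mean inhibition below 70%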
Target sequence (P26447 whole entry, looked up): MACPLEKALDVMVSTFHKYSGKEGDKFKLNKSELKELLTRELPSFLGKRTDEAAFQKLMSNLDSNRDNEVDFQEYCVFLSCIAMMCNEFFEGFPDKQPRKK
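Compound dosing: one dose per compound; test system: human S100A4 monomer with TAMRA-labelled myosin IIA peptide; probe or stimulus: TAMRA-labelled myosin IIA heavy-chain peptide probe, 5 nM; medium: HEPES buffer with Ca2+, pH 7.2; schedule: 5 min incubation before reading; benchmarks: neutral control DMSO, positive control TFP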
Cneo AK release: Cryptococcus neoformans lysis via adenylate kinase release | 0.2% of 360,000 active | lysis activity, % at 15 µM | C. neoformans lysis, adenylate kinase release luminescence, 4 h; normalised: neutral wells 0, clomiphene wells 100 | AID 651654;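 active = mean lysis activity across replicates of at least 80%, whatever share of replicates individually reach that level; inactive = mean lysis activity below 80%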
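Schedule: static 4 h at 37 °C with compound, 1 h detection; system: C. neoformans cells; benchmarks: Clomiphene as positive control; buffer or medium: fresh YPD medium; measure: luminescence rise reflecting yeast cell lysis; measured by: luminescent adenylate kinase detection reagent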
Ecoli rRNA inh: selective bacterial rRNA inhibition in E. coli; AID 720706; GFP signal change (wild-type ribosome), % (test concentration not listed); E. coli WT GFP vs humanized-ribosome RFP mutants, fluorescence, 24 h; active compounds read low; DMSO median 0, no signal -100; 1.6% of 350,000 active;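 active = significant combined selectivity score with lowered wild-type GFP, culture density cut under 30%, mutant RFP and density less affected; inactive = any of these conditions unmet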
PGC1a acetyl inh: lowers PGC1a acetylation signal in U2OS cells | AlphaScreen anti-acetyl-lysine; with virally co-expressed GCN5 acetyltransferase | inhibition, % at 15.6 µM | 0.17% of 350,000 active;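 active = every replicate shows inhibition of at least 40%; inconclusive = mean inhibition at least 40% but some replicate below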
SIRT5 inh: sirtuin-5 (human) deacylase inhibition. inhibition, % at 15 µM. Purified SirT5, succinyl-peptide AMC, trypsin-coupled fluorescence. Q9NXA8. 1.1% of 330,000 active; in the data active = inhibition above about 15%; inconclusive = no clear call, values can overlap the other calls
Target sequence (Q9NXA8 whole entry, looked up): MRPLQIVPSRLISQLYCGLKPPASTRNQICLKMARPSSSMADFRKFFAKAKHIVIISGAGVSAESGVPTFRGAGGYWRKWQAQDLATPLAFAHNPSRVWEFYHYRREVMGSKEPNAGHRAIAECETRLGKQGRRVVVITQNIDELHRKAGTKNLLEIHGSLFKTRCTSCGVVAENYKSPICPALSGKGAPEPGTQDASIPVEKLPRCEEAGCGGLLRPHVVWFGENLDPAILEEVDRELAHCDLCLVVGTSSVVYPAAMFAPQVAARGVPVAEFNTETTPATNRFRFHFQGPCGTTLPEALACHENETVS
Each line names hits and unclear results; the compound was inactive in the other large screens. Sampled rows, rich in hits. Any-hit rate of the full collection: about 3%.

CCc1nn2cc(C(=O)c3cc(Cl)ccc3O)cnc2c1-c1ccc(F)cc1	Ecoli rRNA inh -18 (no result: C2C12 statin, Cneo AK release, PGC1a acetyl inh)
O=C(CCC(=O)N1CCN(c2ccc(F)cc2)CC1)N1CCN(c2ccc(F)cc2)CC1	Ecoli rRNA inh -21 (no result: SIRT5 inh)
C[C@@H]1CN([C@@H](C)CO)C(=O)c2cc(C#CC3CCCC3)cnc2O[C@H]1CN(C)S(=O)(=O)c1cccc(F)c1	none
C[C@@H]1CCCCO[C@H](CN(C)C(=O)c2ccccc2)[C@@H](C)CN([C@H](C)CO)C(=O)c2cc(NS(=O)(=O)c3ccc(Cl)cc3)ccc2O1	none (no result: C2C12 statin)
CCO[C@H]1OC(C(=O)O)=C[C@@H](C(C)(C)C)[C@@H]1CCCO	SIRT5 inh 23
COc1ccc(NC(=O)N(C)C[C@H]2OCCCC[C@H](C)Oc3ccc(NC(=O)C4CCCCC4)cc3C(=O)N([C@@H](C)CO)C[C@H]2C)cc1	none (no result: C2C12 statin)
C[C@H]1CN([C@@H](C)CO)C(=O)c2cc(NC(=O)Cn3cnnn3)ccc2O[C@@H]1CN(C)S(=O)(=O)c1ccc(Cl)cc1	none (no result: Cneo AK release)
CO[C@@H]1CN(C)C(=O)c2cc(NC(C)=O)ccc2OC[C@H](C)N(Cc2cccc(F)c2)C[C@H]1C	none
CO[C@H]1CN(C)C(=O)c2ccc(NC(C)=O)cc2OC[C@H](C)N(C(=O)c2ccccc2F)C[C@@H]1C	none (no result: S100A4 MyoIIA, SIRT5 inh)
CC(C)c1ccc(/C=C/C(=O)N2CCOCC2)cc1	none
C[C@@H]1CN([C@@H](C)CO)C(=O)Cc2cc(NS(=O)(=O)c3ccccc3)ccc2O[C@H]1CN(C)Cc1ccccc1	none
COc1cc(C)ccc1OCc1cc(C(=O)N2CCC(c3ccc(F)cc3)C2)no1 (stereo not drawn)	Ecoli rRNA inh -14.4
O=C(/C=C/c1ccccc1)N(Cc1ccc(Cl)cc1)C1CCS(=O)(=O)C1 (stereo not drawn)	Ecoli rRNA inh -22
C[C@H]1CN([C@@H](C)CO)C(=O)Cc2cc(NC(=O)CCC(F)(F)F)ccc2O[C@@H]1CN(C)C	S100A4 MyoIIA 108
COc1ccc(NC(=O)CSc2nnc(-c3ccccc3Cl)n2Cc2ccco2)c(OC)c1	C2C12 statin 115.0 (no result: S100A4 MyoIIA, Ecoli rRNA inh, SIRT5 inh)
COc1ccc(CN(C)C[C@@H]2OCCCC[C@H](C)Oc3ccc(NS(=O)(=O)c4c(C)noc4C)cc3C(=O)N([C@@H](C)CO)C[C@H]2C)cc1	none (no result: C2C12 statin, Cneo AK release)
N#C[C@H]1[C@@H](c2ccc(-c3cccc(F)c3)cc2)[C@H](CO)N1C(=O)NC1CCCC1	none
Cc1ccc(C2CC(=O)C=C(NCC(C)C)C2)cc1 (stereo not drawn)	SIRT5 inh 15
Cc1ccc(CNC(=O)c2ccc(CS(=O)(=O)c3ccccc3)o2)cc1	PGC1a acetyl inh 44
CC(=O)c1sc(N/N=C/c2cccc([N+](=O)[O-])c2)nc1C	none (no result: PGC1a acetyl inh)
CCC(=O)N1C[C@H](O)COC[C@H]2O[C@H](CC(=O)NCc3cc(F)cc(F)c3)CC[C@@H]21	S100A4 MyoIIA 88
CC(C)NC(=O)Nc1ccc2c(c1)C(=O)N([C@@H](C)CO)C[C@H](C)[C@@H](CN(C)Cc1ccncc1)OCCCC[C@H](C)O2	none (no result: C2C12 statin)
CCSc1nnc(NC(=O)CSc2sc3c(O)cc(=O)[nH]c3c2C#N)s1	SIRT5 inh 32
C[C@@H](NC(=O)C[C@H]1CC[C@H](NC(=O)C2CC2)[C@@H](CO)O1)c1ccccc1	SIRT5 inh 17
C[C@@H]1CN([C@H](C)CO)C(=O)c2cccc(NC(=O)c3nc4ccccc4s3)c2O[C@H]1CN(C)Cc1ccc(C(F)(F)F)cc1	SIRT5 inh 19.9
S=c1[nH]nc(-c2ccco2)n1/N=C/C(Cl)=C/c1ccccc1	Ecoli rRNA inh -36.4 (no result: C2C12 statin)
C[C@@H]1CN([C@H](C)CO)C(=O)c2cc(NC(=O)C3CC3)ccc2O[C@@H]1CN(C)Cc1ccc(Oc2ccccc2)cc1	none
COC(=O)c1ccc(-n2c(C)ccc2-c2ccccc2)cc1	Ecoli rRNA inh -22
CC=Cc1ccc2n(c1=O)C[C@@H]1[C@@H](CO)[C@H](C(=O)NC3CCC3)N(S(C)(=O)=O)[C@H]21 (mixture of isomers)	none
C=CCOC(=O)C1=C(C)N=C2SCCC(=O)N2C1c1cccs1 (stereo not drawn)	C2C12 statin 110 (no result: S100A4 MyoIIA, Ecoli rRNA inh, SIRT5 inh)
C[C@@H]1CN([C@H](C)CO)C(=O)c2cc(NC(=O)NC3CCCCC3)ccc2O[C@@H](C)CCCCO[C@@H]1CN(C)C(=O)Nc1ccc(F)cc1	none (no result: C2C12 statin, Cneo AK release)
Cc1ccc(CN(C)CCc2ccccn2)cc1	none (no result: S100A4 MyoIIA, Ecoli rRNA inh, SIRT5 inh)
c1ccc(CSc2ncnc3sccc23)cc1	Ecoli rRNA inh -27 (no result: C2C12 statin, PGC1a acetyl inh)
C[C@@H]1CN([C@H](C)CO)C(=O)c2cccc(NC(=O)c3nc4ccccc4s3)c2O[C@@H]1CN(C)C(=O)Nc1cccc2ccccc12	C2C12 statin 81
O=C(Cc1n[nH]c(=O)c2ccccc12)OCC(=O)N(Cc1ccccc1)Cc1ccccc1	Ecoli rRNA inh -24
O=C(N[C@H]1CC[C@@H](CC(=O)N2CCOCC2)O[C@H]1CO)c1ccc2c(c1)OCO2	none
Cc1ccc(C(c2nnnn2C(C)(C)C)N2CCC(C)CC2)cc1 (stereo not drawn)	none (no result: S100A4 MyoIIA, Ecoli rRNA inh, SIRT5 inh)
COc1cccc(-c2ccc([C@@H]3[C@H](CO)N4C(=O)CN(C(=O)CN5CCOCC5)C[C@@H]34)cc2)c1	none (no result: C2C12 statin, Cneo AK release)
CCC(=O)Nc1ccc2c(c1)OC[C@H](C)N(Cc1ccccn1)C[C@@H](C)[C@H](OC)CN(C)C2=O	none
O=C(c1ccc(Cl)cc1)N1CCc2c([nH]c3ccccc23)C1C(F)(F)F (stereo not drawn)	Ecoli rRNA inh -21 (no result: C2C12 statin)
COc1ccc([C@@H]2CC=C(C(=O)O)[C@H](c3ccc(C(C)(C)C)cc3)N2S(=O)(=O)c2ccc(C)cc2)cc1OC	Ecoli rRNA inh -20
C[C@H](CO)N1C[C@H](C)[C@H](CN(C)S(=O)(=O)c2cccc(F)c2)Oc2ncc(C#CC3CCCCC3)cc2C1=O	SIRT5 inh 21
COc1ccc2c3c([nH]c2c1)[C@@H](CO)N(S(C)(=O)=O)CC31CCN(C(=O)CN(C)C)CC1	none (no result: C2C12 statin, S100A4 MyoIIA, Cneo AK release, SIRT5 inh)
O=C(Nc1ccc2c(c1)OCO2)c1cc(-c2ccncc2)nc2ccccc12	Ecoli rRNA inh -21.6
CCCNC(=O)C[C@@H]1C[C@H]2c3cc(NC(=O)NC4CCCC4)ccc3O[C@H]2[C@H](CO)O1	none
C/C=C/c1ccc([C@@H]2[C@@H](CNC(=O)C3CC3)N(C(=O)CC)[C@H]2CO)cc1	Cneo AK release 93
CCNS(=O)(=O)c1ccc(CCC(=O)N2CCN(C(=O)OCC)CC2)cc1	SIRT5 inh 15.4
CC(C)CCn1nnnc1C(c1ccccc1)N1CCN(C)CC1 (stereo not drawn)	none (no result: S100A4 MyoIIA, Ecoli rRNA inh, SIRT5 inh)
OC(CSc1c(Cl)cccc1Cl)CN1CCN(c2ccccc2F)CC1 (stereo not drawn)	C2C12 statin 171.6 (no result: S100A4 MyoIIA, Ecoli rRNA inh, SIRT5 inh)
Cc1ccc(C)c(OCc2cc(C(=O)N3CC[C@@H]4CCCC[C@H]4C3)no2)c1	none
Cc1noc(C)c1S(=O)(=O)Nc1ccc2c(c1)C(=O)N([C@@H](C)CO)C[C@H](C)[C@@H](CN(C)Cc1ccc(C(F)(F)F)cc1)OCCCC[C@@H](C)O2	SIRT5 inh 25 (no result: C2C12 statin)
C[C@@H]1CN([C@@H](C)CO)C(=O)c2cc(/C=C/c3ccccc3)cnc2O[C@H]1CN(C)C(=O)c1cnccn1	none
